High-throughput results as filed in PubChem BioAssay.
IEC-6 cytotox – kills IEC-6 intestinal cells in KLF5 counter-screen; 0.78% of 290,000 active; inhibition, % at 5 µM; IEC-6 cytotoxicity, luminescence viability; AID 1825;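 also: 0% = plate median of test compound wells and 100% = cytotoxic reference compound wells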
APP 5UTR inh – APP translation inhibition; SH-SY5Y APP 5'UTR-luciferase reporter, luminescence; inhibition, % at 2 µM; 0.82% of 190,000 active; AID 1285;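 active = inhibition above a set limit, derived from the sample mean plus 3 SD, cut at about 45% in these data; inconclusive = one replicate passes the limit while the other fails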
MT stabilize HCS – microtubule stabilizers in HeLa cells; HeLa tubulin immunostaining HCS, 24 h; share of cells brighter than vehicle mean+2SD; % tubulin-high responders, % at 10 µM; 0.83% of 200,000 active; AID 2205;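 active = plate Z-score above 3 for both tubulin-high and condensed-nucleus cell shares, with cell loss under 80%, at 10 µM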;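 also: anti alpha tubulin signal scored within the nucleus-defined area of each cell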
b-catenin transl – modulators of beta-catenin nuclear translocation. 0.3% of 190,000 active. nuclear translocation activity, % at 5 µM. HeLa beta-catenin nuclear translocation, immunofluorescence imaging. AID 1665;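 active = nuclear translocation activity above 50% at 5 µM, with a well cell count of 50 or more; inconclusive = wells under 50 cells across six images, flagged as toxic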;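 also: per-cell ratio of nuclear to cytoplasmic median beta-catenin stain intensity; plate controls were DMSO negative control for no effect and GSK-3 inhibitor IX positive control for full effect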
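Assay system: human HeLa cells, native beta-catenin; doses: 5 µM primary, 0.02–20 µM confirmation; incubation: compound treatment 24 h, 37°C, 5% CO2; technique: fluorescence imaging of beta-catenin antibody stain plus DAPI; measure: % activation, nuclear-to-cytoplasmic median beta-catenin signal ratio per cell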
Ba/F3 V617F tox – loss of viability in JAK2V617F-driven Ba/F3 cells. AID 1446. Ba/F3 EpoR-JAK2V617F viability, ATP luminescence. inhibition, % at 5.6 µM. 1.1% of 220,000 active;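 active = inhibition above the campaign mean plus 3 SD over all tested compounds, cut at about 24% in these data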;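 also: cytokine-independent growth of Ba/F3 cells driven by EpoR plus mutant JAK2; 0% = DMSO-treated cells and 100% = JAK inhibitor I control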
BaF3 tox – counter-screen for JAK2V617F inhibitors: parental Ba/F3 viability inhibitors; inhibition, % at 5.6 µM; CellTiter-Glo ATP luminescence; 1.1% of 220,000 active;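 active = inhibition above a per-campaign cutoff, the mean inhibition of all tested compounds plus 3 SD, cut at about 27% in these data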;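 also: 0% = DMSO wells and 100% = JAK Inhibitor I control wells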
IEC-6 tox confirm – confirmation of cytotoxic compounds in rat IEC-6 intestinal epithelial cells | shares compounds with IEC-6 cytotox | IEC-6 rat intestinal epithelial viability, luminescence | inhibition, % at 5 µM | 63% of 1,900 active;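 also: 0% = vehicle and 100% = reference cytotoxic drug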
An asterisk follows results filed as active; ? = inconclusive; / = no result given; ! = a repeat was not active. Hits are enriched below; roughly 2.2% of the tested compounds scored in any of these assays. Rule as the data show it, unless noted: active = inhibition above about 22%; inactive = the rest.

SMILES | IEC-6 cytotox | APP 5UTR inh | MT stabilize HCS | b-catenin transl | Ba/F3 V617F tox | BaF3 tox | IEC-6 tox confirm
CCC(=Nc1ccc2c(c1)CCC2)c1c(O)n(-c2ccc(OC)cc2)c(=O)[nH]c1=O | 1 | / | / | 1 | 0 | -2 | /
CN1/C(=C\C=C2C(=O)NC(=O)NC2=O)C(C)(C)c2ccccc21 | 6 | -13 | 6 | / | 5 | 6 | /
CCCCCSc1cc(OC)c(CCN)cc1OC | 12 | 55* | 19 | -1 | 8 | 10 | /
CN1/C(=C\C=Nc2ccccc2)C(C)(C)c2ccccc21 | -5 | -14 | 3 | 8 | 31* | 57* | /
COc1cc2c(cc1/C=C/[N+](=O)[O-])OCO2 | 42* | 23 | 4 | -3 | 10 | -5 | 17
COc1cc(O)cc2c1C(=O)O[C@@H](C)CCCC(=O)CCCCC2 | -6 | / | / | / | / | / | /
CC(=O)O[C@H]1C(=O)[C@@]2(C)C([C@H](OC(=O)c3ccccc3)[C@]3(O)C[C@H](OC(=O)[C@H](O)[C@@H](NC(=O)Cc4ccccc4)c4ccccc4)C(C)=C1C3(C)C)[C@]1(OC(C)=O)CO[C@@H]1C[C@@H]2O (stereo partly drawn) | 91* | / | / | / | / | / | 86*
CC(=O)N1CC(=O)Nc2ccc(Br)cc2C1c1ccc(F)cc1 (stereo not drawn) | -2 | / | / | / | / | / | /
COC(=O)C(O)(c1ccc(N(C)C)cc1)C(F)(F)F (stereo not drawn) | -3 | 4 | 1 | 0 | -1 | 9 | /
CC(C)(C)c1ccc(CSc2cnn(C(C)(C)C)c(=O)c2Cl)cc1 | 30* | / | / | / | / | / | 17
O=C1Nc2ccccc2C1Cc1nc2ccccc2c(=O)n1-c1ccccc1 (stereo not drawn) | 10 | / | / | 0 | 4 | 1 | /
O=C1NC(=O)C(CCc2ccncc2)(Cc2cccc(Cl)c2Cl)C(=O)N1c1ccc(Br)cc1 (stereo not drawn) | 12 | 7 | 19* | 95* | 1 | 6 | /
C[N+]1=C(/C=C/Nc2ccccc2)C(C)(C)c2ccccc21 | 5 | -16 | 7 | -1 | 59* | 61* | /
Cc1cc(OCC(=O)NCc2ccncc2)c2c3c(c(=O)oc2c1)CCCC3 | 11 | / | / | / | / | / | /
O=C(O)c1cccc2nc3ccccc3nc12 | 40* | 2 | 6 | -1 | 1 | 7 | 16
COc1cc(CN2CCN(c3cc(C)ccc3C)CC2)ccc1O | 10 | -26 | 2 | / | 35* | 50* | /
Cc1cccc(NC2=NCCCS2)c1 | 5 | / | / | -1 | 0 | 1 | /
COc1ccc(NC(=O)c2cn(CCC#N)nc2-c2cccc([N+](=O)[O-])c2)cc1 | 5 | / | / | 0 | 4 | -2 | /
CNc1cc(Cl)c2nonc2c1[N+](=O)[O-] | 93* | 84* | 4 | -4 | 50* | 79* | 37*
COc1cc2c(c(OC)c1OC)-c1ccc(O)c(=O)cc1C(NC(C)=O)CC2 (stereo not drawn) | 94* | / | / | / | / | / | 83*
CCCC[N+]12CCC(CC1)C(Cc1ccccc1)C2 (stereo not drawn) | 0 | / | / | 1 | 20 | 31* | /
COc1ccc2c(c1OC)CN1CCc3cc4c(cc3C1C2)OCO4 (stereo not drawn) | -6 | / | / | / | / | / | /
COc1ccc(OC)c(N=Cc2c(O)[nH]c(=O)[nH]c2=O)c1 | 4 | / | / | / | / | / | /
CC(C)CCn1c(=O)c(C(=O)NCc2ccco2)c(O)c2ccccc21 | 2 | / | / | 0 | 1 | -1 | /
Cc1nc2c(=O)n(C)c(=O)nc-2n(C)n1 | 102* | 6 | 2 | 0 | 99* | 101* | 96*
SMILES | IEC-6 cytotox | APP 5UTR inh | MT stabilize HCS | b-catenin transl | Ba/F3 V617F tox | BaF3 tox | IEC-6 tox confirm
CCN1CCN(S(=O)(=O)c2ccc(Cl)c(C(=O)Nc3ccc(C(=O)N(CC)CC)cc3)c2)CC1 | 0 | / | / | / | / | / | /
CN(C)c1ccc(/C=C/[N+](=O)[O-])cc1 | -9 | -15 | 2 | 0 | 1 | 7 | /
CC(C)(C)n1c(O)c(C=Nc2ccc3c(c2)CCC3)c(=O)[nH]c1=O | 0 | 3 | 6 | 0 | -3 | 63* | /
CCOc1cc2c(cc1OCC)-n1cccc1C(c1ccccc1OC)NC2 (stereo not drawn) | 10 | / | / | / | / | / | /
CCOc1cc2c(cc1OCC)-n1cccc1C(c1c(O)cccc1OC)NC2 (stereo not drawn) | 5 | / | / | / | / | / | /
CCN(CC)c1ccc(CNCCc2ccccc2F)cc1 | 4 | -1 | 21* | 36 | 2 | 5 | /
